Published values from different studies.
Protocols differ between the studies behind these lines.
Genome polyprotein protease: Genome polyprotein, protease (ZIKV, UniProt A0A024B7W1)
CTSB: Cathepsin B (CTSB, Homo sapiens, UniProt P07858)
USP14: Ubiquitin carboxyl-terminal hydrolase 14 (USP14, Homo sapiens, UniProt P54578)
HTR7: 5-hydroxytryptamine receptor 7 (HTR7, Homo sapiens, UniProt P34969)
Adra1a: Alpha-1A adrenergic receptor (Adra1a, Rattus norvegicus, UniProt P43140)
NR1H2: Oxysterols receptor LXR-beta (NR1H2, Homo sapiens, UniProt P55055)

Structure (SMILES) | target | read-out | mode | method | concentration | pH | inhibition [%]
O=c1c(O)c(-c2cc(O)c(O)c(O)c2)oc2cc(O)cc(O)c12 | Genome polyprotein protease | enzyme activity | inhibitor | FRET | 100 µM | pH 7 | 88
C#Cc1n[nH]c2c(-c3cn([C@@H](C)c4ccccc4)c(=O)[nH]c3=O)cc(F)cc12 | Cyclin-dependent kinase 2, with cyclin E1 (CDK2, Homo sapiens, UniProt P24941) | enzyme activity | inhibitor |  | 0.1 µM |  | -4.8
CN(C)C(=O)COC(=O)Cc1ccc(OC(=O)c2ccc(NC(=N)N)cc2)cc1 | CTSB | enzyme activity | inhibitor |  | 10 µM |  | 0
Cn1cc(-c2cccc(N3CCc4c(sc5c4CC(C)(C)C5)C3=O)c2CO)cc(Nc2ccncn2)c1=O | Cyclin-dependent kinase 8, with cyclin C (CDK8, Homo sapiens, UniProt P49336) | enzyme activity | inhibitor |  | 1 µM |  | -1
N=C(N)c1ccc2cc(OC(=O)c3ccc(N=C(N)N)cc3)ccc2c1 | USP14 | enzyme activity | inhibitor |  | 10 µM |  | 0
Oc1cccc(O)c1O | Genome polyprotein protease | enzyme activity | inhibitor | FRET | 100 µM | pH 7 | 11
N#Cc1ccc(NCCNCC(=O)N2N=CCC2C#N)nc1 (stereo not drawn) | Dipeptidyl peptidase 9 (DPP9, Homo sapiens, UniProt Q86TI2) | enzyme activity | inhibitor |  | 1 µM |  | 49
CCN(CC)CCCC[C@H](NC(=O)[C@H](CC(C)C)NC(=O)[C@H](C)NC(=O)[C@H](Cc1ccccc1)NC(=O)c1ccc(C(C)(C)C)cc1)C(=O)N[C@@H](CO)C(=O)OC | HTR7 | ligand displacement |  | radioligand | 10 µM |  | 8
CC(C)N1CCC[C@H]1CNC(=O)c1cn(C2CCCC2)c(=O)c2c1c1ccccc1n2C | Adra1a | ligand displacement |  | radioligand | 10 µM |  | 16
O=C1c2c(O)cc(O)cc2O[C@H](c2cc(O)c(O)c(O)c2)[C@H]1O | Genome polyprotein protease | enzyme activity | inhibitor | FRET | 100 µM | pH 7 | 23
C[C@@H]1O[C@@H](OC[C@H]2O[C@@H](Oc3c(-c4ccc(O)c(O)c4)oc4cc(O)cc(O)c4c3=O)[C@H](O)[C@@H](O)[C@@H]2O)[C@H](O)[C@H](O)[C@H]1O | Genome polyprotein protease | enzyme activity | inhibitor |  | 200 µM | pH 8.5 | 95.4
O=C1N=C(N2CCCCN2)S/C1=C\c1ccc(F)cc1O | HTR7 | ligand displacement |  | radioligand | 10 µM |  | < 10
O=C(Nc1cccnn1)N1CCN([C@@H]2CCOc3cc(C(F)(F)F)ccc32)CC1 | NR1H2 | cell-free assay |  |  | 20 µM |  | -6
O=c1cc(-c2ccccc2)oc2cc(O)cc(O)c12 | Genome polyprotein protease | enzyme activity | inhibitor | FRET | 100 µM | pH 7 | 19
Cn1cc(-c2cc(F)cc(N3CCn4c(cc5c4CCCC5)C3=O)c2CO)cc(Nc2ccc(N3CCN(C4COC4)CC3)cn2)c1=O | MAP kinase-activated protein kinase 3 (MAPKAPK3, Homo sapiens, UniProt Q16644) | enzyme activity | inhibitor |  | 0.1 µM |  | 9
Cc1ncc(C)n2nc(/C=C/c3nc(N4CCCC4)cc(N4CCOCC4)n3)nc12 | NR1H2 | cell-free assay |  |  | 10 µM |  | -19
CCOC(=O)c1ccc(OC(=O)CCCCCNC(=N)N)cc1 | USP14 | enzyme activity | inhibitor |  | 10 µM |  | 1
c1ccc(C(NCCNC(c2ccccc2)c2ccccc2)c2ccccc2)cc1 | Voltage-dependent N-type calcium channel subunit alpha-1B (Cacna1b, Rattus norvegicus, UniProt Q02294) | cell-free assay |  |  | 10 µM |  | -6
CC(C)Cn1cnc2c(N)nc3ccccc3c21 | Adra1a | ligand displacement |  | radioligand | 10 µM |  | 65
CC(C)C[C@H](NC(=O)[C@H]1O[C@@H]1C(=O)O)C(=O)NCCCCN=C(N)N | CTSB | enzyme activity | inhibitor |  | 500 pM |  | 32
COc1ccc(-c2oc3c(CC=C(C)C)c(O)cc(O)c3c(=O)c2O)cc1 | Genome polyprotein protease | enzyme activity | inhibitor | FRET | 100 µM | pH 7 | 19
OC(CCN1CC=C(c2ccc(F)cc2)CC1)c1ccc(F)c2ccccc12 (stereo not drawn) | Plasmepsin II (Plasmodium falciparum, UniProt P46925) | enzyme activity | inhibitor |  | 5 µM |  | 18
C#Cc1n[nH]c2c(-c3cn(C(C)c4ccccn4)c(=O)[nH]c3=O)cc(F)cc12 (stereo not drawn) | Dual specificity protein kinase CLK3 (CLK3, Homo sapiens, UniProt P49761) | enzyme activity | inhibitor |  | 1 µM |  | 8.3
COc1cc(Nc2ncc(F)c(Nc3ccc4c(n3)NC(=O)C(C)(C)O4)n2)cc(OC)c1OC | Mitogen-activated protein kinase kinase kinase kinase 1 (MAP4K1, Homo sapiens, UniProt Q92918) | binding |  | competition with immobilised ligand | 10 µM |  | 70
